The values that follow come from ChEMBL document CHEMBL4765386, “Discovery of tertiary amide derivatives incorporating benzothiazole moiety as anti-gastric cancer agents in vitro via inhibiting tubulin polymerization and activating the Hippo signaling pathway” (Eur J Med Chem, 2020).

In test [1] the test system is GES1. Briefly: Cytotoxicity against human GES1 cells assessed as reduction in cell viability incubated for 48 hrs by MTT assay. In kind it is functional, cell-based. As to conditions: GES1, 48 h. The method, boiled down:
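MTT assay. 5,000 cells per well in RPMI-1640 with 10% FBS and penicillin/streptomycin at 37 °C, 5% CO2. Compound added 24 h after seeding and left for 48 h. MTT was then added for 4 h at 37 °C, formazan dissolved in DMSO and absorbance read at 490 nm. IC50 calculated from three independent experiments.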
On the technique in general: Tetrazolium dyes change colour on reduction, which living cells bring about.

The test system of test [2] is MGC-803. Briefly: Induction of cell cycle arrest in human MGC-803 cells assessed as upregulation of Histone-H3 Ser10 at 20 to 60 nM incubated for 48 hrs by Western blot analysis. It counts as functional, cell-based. As to conditions: dose 20-60 nM. In outline: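 Cells grown in RPMI-1640 with 10% FBS, penicillin/streptomycin at 37 °C, 5% CO2. Exposure to 20, 40 or 60 nM for 48 h alongside DMSO control. Lysates denatured, resolved by SDS-PAGE, transferred to PVDF, blocked, then probed with primary and secondary antibodies.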

For test [3], the system named is SGC-7901. The test can be described thus: Induction of apoptosis in human SGC-7901 cells assessed as downregulation of c-IAP1 at 20 to 60 nM incubated for 48 hrs by Western blot analysis. The settings on record: dose 20-60 nM. In kind it is functional, cell-based. The method, boiled down:
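Western blot on MGC-803 and SGC-7901 cells given 20, 40 and 60 nM compound or DMSO for 48 h. Denatured lysates were run on SDS-PAGE and transferred to PVDF, then probed with primary and secondary antibodies to detect apoptosis-related proteins.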
A general note: Immunoblotting shows a protein as a band on a membrane.

Test [4] relates to GES1. Briefly: Cytotoxicity against human GES1 cells assessed as reduction in cell viability at 60 nmol/L incubated for 48 hrs by MTT assay. In kind it is functional. As to conditions: GES1, read-out: INH. The method, boiled down: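 MTT viability in gastric cell lines grown in RPMI-1640 with 10% FBS at 37 °C, 5% CO2. Compound at 20, 40 and 60 nM for 48 h, starting 24 h after seeding 5,000 cells per well. MTT for 4 h, formazan dissolved in DMSO, absorbance at 490 nm. Inhibition expressed relative to control.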

The test system of test [5] is SGC-7901. The test can be described thus: Inhibition of tubulin polymerization in human SGC-7901 cells assessed as decrease in filamentous structure at 20 to 60 nmol/L by DAPI staining based microscopic analysis. It counts as cell-based. The settings on record: dose 20-60 nmol/L. In outline:
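Cells cultured in RPMI-1640 with 10% FBS at 37 °C, 5% CO2, treated 48 h with 20, 40 and 60 nM; stained for β-tubulin (green) and nuclei (blue) and examined by microscopy.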

The structures appear in SMILES notation. pIC50: −log10 of the molar value. The source made the active and inactive calls. The calls are words filed in the database; no cut-off is given here.

The term pIC50 denotes the negative decadic logarithm of the IC50, by convention in mol/L. With `COc1ccc(CN(C(=O)CSc2nc3ccccc3s2)c2cc(OC)c(OC)c(OC)c2)cc1O`, in test [1], the negative logarithm of the IC50 (pIC50) is 6.60. The result in test [2], in test [3] and in test [5] was Active. Moreover, in test [4], the inhibition at 0.06 µM was < 20%.
